# Measured values of several laboratories.
# Lines come from different studies, so protocols differ.
# Sialidase-4: Sialidase-4 (Homo sapiens, UniProt Q8WWR8)
# ALOX15: Polyunsaturated fatty acid lipoxygenase ALOX15 (ALOX15, Homo sapiens, UniProt P16050)
# ache: Acetylcholinesterase (ache, Electrophorus electricus, UniProt O42275)
Compound,target,test,conditions,IC50 [µM]
CC(C)(C)c1cn([C@H]2[C@H]([C@H](O)[C@H](O)CO)OC(C(=O)O)=C[C@@H]2O)nn1,Sialidase-4,"enzyme activity, inhibitor",,80
CCOC(=O)c1ccccc1-c1c2ccc(=O)cc-2oc2cc(OCCCNC(=O)C(OC(=O)c3ccccc3)C3CC3)ccc12 (centres unmarked),ALOX15,"enzyme activity, inhibitor, absorbance",,43.7
Fc1ccc(Cn2cc(COc3ccc(-c4nnc(-c5ccccc5)o4)cc3)nn2)cc1,ache,"enzyme activity, inhibitor, Ellman",,> 100
CC(C)(C)CN[C@H]1[C@H]([C@H](O)[C@H](O)CO)OC(C(=O)O)=C[C@@H]1O,Sialidase-4,"enzyme activity, inhibitor",,40
O=C(N1CCC2(CC1)C[C@@H](CN1CCCCS1(=O)=O)CCO2)C1(c2ccccc2)CCCC1,"ATP-dependent RNA helicase DDX3X (DDX3X, Homo sapiens, UniProt O00571)","ATPase activity, inhibitor",,> 50
COc1ccc(/C=C/C(=O)N2CCCC(NC(=O)OC(C)(C)C)C2)cc1OC (centres unmarked),ache,"enzyme activity, inhibitor, Ellman",,> 50
CN(C(=O)CC(C)(C)C)[C@H]1[C@H]([C@H](O)[C@H](O)CO)OC(C(=O)O)=C[C@@H]1O,Sialidase-4,"enzyme activity, inhibitor",,> 500
CN1CC[C@@]2(C)c3cc(OC(=O)Nc4ccccc4)ccc3N(C)[C@@H]12,"Aldehyde dehydrogenase 1A1 (ALDH1A1, Homo sapiens, UniProt P00352)","enzyme activity, inhibitor, fluorescence",,< 10
CCN(C)C(=O)Oc1ccc(CCC(=O)N(CC)Cc2ccccc2)cc1OC,ache,"enzyme activity, inhibitor, Ellman",,13.8
Cc1cn([C@H]2[C@H]([C@H](O)[C@H](O)CO)OC(C(=O)O)=C[C@@H]2O)nn1,Sialidase-4,"enzyme activity, inhibitor",,26
COc1ccc(-c2nnc(-c3ccc(OCc4cn(Cc5ccc(Br)cc5)nn4)cc3)o2)cc1,ache,"enzyme activity, inhibitor, Ellman",,> 100
CCOC(=O)c1ccccc1-c1c2ccc(=O)cc-2oc2cc(OCCCNc3c(-c4ccc(Cl)cc4)nc4ccccn34)ccc12,ALOX15,"enzyme activity, inhibitor, absorbance",,78.7
CC(C)(C)NC(=O)N[C@H]1[C@H]([C@H](O)[C@H](O)CO)OC(C(=O)O)=C[C@@H]1O,Sialidase-4,"enzyme activity, inhibitor",,> 500
COc1cc(CCC(=O)N2CCC(Cc3ccccc3)CC2)ccc1OC(=O)N(c1ccccc1)c1ccccc1,ache,"enzyme activity, inhibitor, Ellman",,10.5
CCOC(=O)c1ccccc1-c1c2ccc(=O)cc-2oc2cc(OCCCNc3c(-c4ccc([N+](=O)[O-])cc4)nc4ccccn34)ccc12,ALOX15,"enzyme activity, inhibitor, absorbance",,> 100
CC(C(=O)O)n1nc(Cn2cc3cc(OCCF)c(Cl)cc3n2)c2ccccc2c1=O (racemic),"Sphingosine 1-phosphate receptor 1 (S1PR1, Homo sapiens, UniProt P21453)","ligand displacement, radioligand",cell membranes,> 1
CCN(C)C(=O)Oc1ccc(CCC(=O)N2CCc3ccccc3C2)cc1OC,ache,"enzyme activity, inhibitor, Ellman",,10.6
